pIC50: −log10 of the molar value.
Tests used:
Assay type in all cases: cell-based
Cannabinoid receptor 2 [1] = target: T1, Cannabinoid receptor 2 (Homo sapiens, UniProt P34972); assay: Binding affinity at human CB2 receptor expressed in CHO-K1 cells at 10 uM
How it was run: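 CHO-K1 cells stably transfected with full-length human CB1 or CB2 cDNA, cultured in DMEM/F-12 with 10% FBS and G418 or hygromycin B. Membranes (10 μg) incubated with test compound at 10 μM final and 0.6 nM [3H]CP-55,940 in 50 mM Tris pH 7.4, 154 mM NaCl, 20 mM Di-Na-EDTA, 0.02% BSA, 37 °C, 90 min. Filtration, scintillation counting; nonspecific binding (1 μM CP-55,940) subtracted; % displacement.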

Cannabinoid receptor 1 [2] = target: T2, Cannabinoid receptor 1 (Homo sapiens, UniProt P21554); assay: Displacement of [3H]CP-55,940 from human CB1 receptor expressed in CHO-K1 cells after 90 mins by scintillation counting
T2 sequence (P21554 whole entry): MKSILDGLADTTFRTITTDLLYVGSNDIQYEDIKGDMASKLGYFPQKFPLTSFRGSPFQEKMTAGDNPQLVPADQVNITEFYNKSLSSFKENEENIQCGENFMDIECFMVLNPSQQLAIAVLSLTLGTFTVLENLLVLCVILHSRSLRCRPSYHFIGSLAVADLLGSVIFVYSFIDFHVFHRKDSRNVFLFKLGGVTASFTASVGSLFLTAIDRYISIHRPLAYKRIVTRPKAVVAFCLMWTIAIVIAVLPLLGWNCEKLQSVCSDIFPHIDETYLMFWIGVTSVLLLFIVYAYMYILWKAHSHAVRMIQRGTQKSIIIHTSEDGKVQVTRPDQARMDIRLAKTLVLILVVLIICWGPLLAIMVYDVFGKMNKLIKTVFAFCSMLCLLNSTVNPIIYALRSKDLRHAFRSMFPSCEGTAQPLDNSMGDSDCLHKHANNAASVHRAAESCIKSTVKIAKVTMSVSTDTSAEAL
How it was run: (§1)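 Membranes from CHO-K1 cells stably expressing human CB1 or CB2, 10 μg per well, with 0.6 nM [3H]CP-55,940 in 50 mM Tris pH 7.4, 154 mM NaCl, 20 mM Di-Na-EDTA, 0.02% BSA; 37 °C for 90 min. Dose-response from 300 μM to 1.7 nM.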

Cannabinoid receptor 1 [3] = target: T2, Cannabinoid receptor 1; assay: Binding affinity at human CB1 receptor expressed in CHO-K1 cells at 10 uM
[4] = target: T3, Delta-type opioid receptor (Homo sapiens, UniProt P41143); assay: Binding affinity at human delta opioid receptor expressed in CHO-K1 cells at 10 uM
T3 sequence (P41143 whole entry): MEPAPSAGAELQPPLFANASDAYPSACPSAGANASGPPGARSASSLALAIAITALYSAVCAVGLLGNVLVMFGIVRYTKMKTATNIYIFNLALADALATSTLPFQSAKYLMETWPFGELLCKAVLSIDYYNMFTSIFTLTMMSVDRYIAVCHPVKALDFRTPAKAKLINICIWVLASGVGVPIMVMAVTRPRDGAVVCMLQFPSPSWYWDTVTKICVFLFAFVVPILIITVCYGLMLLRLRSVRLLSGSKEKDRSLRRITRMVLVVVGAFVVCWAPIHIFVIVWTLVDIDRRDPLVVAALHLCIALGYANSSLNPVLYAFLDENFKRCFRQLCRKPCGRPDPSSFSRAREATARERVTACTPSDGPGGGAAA
How it was run: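 Opioid membrane binding with test compound at 10 μM final; radioligand and membrane amounts set from saturation experiments. Incubation 25 °C, 60 min, then rapid filtration through BSA-presoaked filters, buffer wash and scintillation counting.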

Cannabinoid receptor 2 [5] = target: T1, Cannabinoid receptor 2; assay: Displacement of [3H]CP-55,940 from human CB2 receptor expressed in CHO-K1 cells after 90 mins by scintillation counting; how it was run: as §1
[6] = target: Kappa-type opioid receptor (Homo sapiens, UniProt P41145); assay: Displacement of [3H]nor-Binaltorphimine from human kappa opioid receptor expressed in CHO-K1 cells after 60 mins by scintillation counting
Kappa-type opioid receptor, sequence (P41145 whole entry): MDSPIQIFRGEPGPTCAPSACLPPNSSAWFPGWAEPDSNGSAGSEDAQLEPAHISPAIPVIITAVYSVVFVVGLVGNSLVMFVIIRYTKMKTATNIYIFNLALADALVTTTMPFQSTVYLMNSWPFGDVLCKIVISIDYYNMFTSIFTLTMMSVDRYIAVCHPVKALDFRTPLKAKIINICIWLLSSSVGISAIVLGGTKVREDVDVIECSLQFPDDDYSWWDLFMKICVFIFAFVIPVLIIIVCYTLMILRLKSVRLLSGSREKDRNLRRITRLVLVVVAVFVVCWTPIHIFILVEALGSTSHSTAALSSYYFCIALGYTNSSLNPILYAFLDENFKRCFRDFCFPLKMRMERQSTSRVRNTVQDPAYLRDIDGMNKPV
How it was run: (§2)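 Opioid receptor membranes incubated with radioligand (amounts set from saturation experiments) at 25 °C for 60 min, test compound at 300 μM to 1.7 nM in dose-response. Rapid filtration through BSA-presoaked filters, scintillation counting; nonspecific binding (10 μM DPDPE, nor-binaltorphimine or DAMGO) subtracted. IC50 = concentration for 50% inhibition of 3H-ligand binding.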

Mu-type opioid receptor = Mu-type opioid receptor (Homo sapiens, UniProt P35372); assay: Displacement of [3H]DAMGO from human mu opioid receptor expressed in CHO-K1 cells after 60 mins by scintillation counting; how it was run: as §2
Mu-type opioid receptor, sequence (P35372 whole entry): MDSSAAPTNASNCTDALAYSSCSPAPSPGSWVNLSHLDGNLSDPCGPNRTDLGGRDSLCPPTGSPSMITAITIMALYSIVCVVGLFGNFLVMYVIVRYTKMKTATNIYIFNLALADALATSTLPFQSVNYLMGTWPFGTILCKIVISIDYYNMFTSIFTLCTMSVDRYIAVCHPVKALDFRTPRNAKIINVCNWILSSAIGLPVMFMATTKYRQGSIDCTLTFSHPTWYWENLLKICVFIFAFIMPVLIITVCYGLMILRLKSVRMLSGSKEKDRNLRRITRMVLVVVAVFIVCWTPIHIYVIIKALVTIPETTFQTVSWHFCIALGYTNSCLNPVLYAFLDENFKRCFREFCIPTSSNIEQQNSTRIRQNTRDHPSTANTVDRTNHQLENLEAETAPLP

[7] = target: T3, Delta-type opioid receptor; assay: Displacement of [3H]DPDPE from human delta opioid receptor expressed in CHO-K1 cells after 60 mins by scintillation counting; how it was run: as §2

T1 sequence (P34972 whole entry): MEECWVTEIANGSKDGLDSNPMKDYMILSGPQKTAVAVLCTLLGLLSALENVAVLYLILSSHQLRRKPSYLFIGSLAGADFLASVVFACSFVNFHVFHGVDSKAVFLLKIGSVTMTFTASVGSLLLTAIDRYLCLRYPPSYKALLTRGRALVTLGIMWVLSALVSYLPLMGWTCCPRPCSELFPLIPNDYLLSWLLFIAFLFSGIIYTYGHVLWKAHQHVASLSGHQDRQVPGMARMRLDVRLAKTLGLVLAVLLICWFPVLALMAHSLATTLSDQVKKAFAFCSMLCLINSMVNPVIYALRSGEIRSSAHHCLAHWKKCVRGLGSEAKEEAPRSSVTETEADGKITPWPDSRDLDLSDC

| Activity (Cannabinoid receptor 2 [1]) [%] | pIC50 (Cannabinoid receptor 1 [2]) | Activity (Cannabinoid receptor 1 [3]) [%] | Activity [4] [%] | pIC50 (Cannabinoid receptor 2 [5]) | pIC50 [6] | pIC50 (Mu-type opioid receptor) | pIC50 [7] | SMILES |
| --- | --- | --- | --- | --- | --- | --- | --- | --- |
| 43.1 | 4.82 | 62.6 | < 40 | 4.70 | – | – | – | C/C=C/C=C/C=C/c1c(O)cc(CC=C(C)C)c(O)c1C=O [AUROGLAUCIN] |
| < 40 | – | < 40 | < 40 | – | – | – | – | Cc1c(O)cc(O)c2c1COC2=O |
| – | – | – | < 40 | – | 4.49 | – | – | CCCCC/C=C/c1c(O)cc(CC=C(C)C)c2c1CC(O)O2 (stereo not given) |
| < 40 | – | < 40 | < 40 | – | – | 5.14 | – | CCCCC/C=C/c1c(O)cc(CC=C(C)C)c(O)c1C=O [TETRAHYDROAUROGLAUCIN] |
| < 40 | – | < 40 | 62.2 | – | – | – | 5.27 | CCCCC/C=C/c1c(O)cc(CC=C(C)C)c(O)c1CO |
| < 40 | – | < 40 | < 40 | – | – | – | – | CCC/C=C/c1cc2c(C=O)c(O)c(CC=C(C)C)cc2o1 |
| < 40 | – | < 40 | < 40 | – | – | – | – | CCC/C=C/C=C/c1c(O)cc(CC=C(C)C)c(O)c1C=O |
| < 40 | – | < 40 | 52.5 | – | – | – | – | CCCCCCCc1c(O)cc(CC=C(C)C)c(O)c1C=O |

| SMILES | Activity (Cannabinoid receptor 2 [1]) [%] | pIC50 (Cannabinoid receptor 1 [2]) | Activity (Cannabinoid receptor 1 [3]) [%] | Activity [4] [%] | pIC50 (Cannabinoid receptor 2 [5]) | pIC50 [6] | pIC50 (Mu-type opioid receptor) | pIC50 [7] |
| --- | --- | --- | --- | --- | --- | --- | --- | --- |
| C=CC(C)(C)c1[nH]c2c(CC=C(C)C)cc(CC=C(C)C)cc2c1C[C@@H]1NC(=O)[C@H](C)NC1=O | < 40 | – | < 40 | < 40 | – | – | – | – |
